Experimental data: ChEMBL document CHEMBL3414423, “Jatrophane diterpenes as inhibitors of chikungunya virus replication: structure-activity relationship and discovery of a potent lead” (J Nat Prod, 2014)

Experiments:
Chikungunya virus = assay: Antiviral activity against Chikungunya virus 899 infected in African green monkey Vero cells assessed as inhibition of virus-induced cell death after 6 to 7 days by MTS assay; format: functional, cell-based; details: Chikungunya virus, 899, Vero
[1] = system: Human immunodeficiency virus 1; assay: Antiviral activity against Human immunodeficiency virus 1 3b infected in human MT4 cells assessed as inhibition of virus replication after 5 days by MTT assay; format: functional, organism-based; details: MT4, 120 h
Outline: (§1)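 MT-4 cells ([…] suspension) infected with HIV-1 IIIB or HIV-2 ROD at 100−300 CCID50, with serial 5-fold compound dilutions in triplicate. Viability read by MTT reduction 5 days after infection. SI = CC50 MT-4/IC50. Median ± median absolute deviation, ≥3 independent assays.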

Sindbis virus = assay: Antiviral activity against Sindbis virus HRsp infected in African green monkey Vero cells assessed as inhibition of virus-induced cell death after 6 to 7 days by MTS assay; format: functional, organism-based
[2] = Cytotoxicity against African green monkey Vero cells assessed as inhibition of overall cell metabolism after 6 to 7 days by MTS assay; format: ADME, cell-based; details: chlorocebus sabaeus
Outline: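 Uninfected Vero cells (25 000/well) with compound serial dilutions in MEM with 2% FCS, 37 °C, 6−7 days. Readout 5% MTS for 1.5 h, absorbance 498 nm. CC50 is the concentration calculated to inhibit overall cell metabolism by 50%, from dose−response curves. Median ± median absolute deviation, ≥3 independent assays.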

Semliki Forest virus = assay: Antiviral activity against Semliki forest virus Vietnam infected in African green monkey Vero cells assessed as inhibition of virus-induced cell death after 6 to 7 days by MTS assay; format: functional, organism-based
[3] = Cytotoxicity against human MT4 cells assessed as inhibition of overall cell metabolism after 5 days by MTT assay; format: ADME, cell-based
Outline: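 Mock-infected MT-4 cells in triplicate wells with serial 5-fold compound dilutions run alongside the infected series. Viability read by MTT formazan 5 days later; CC50 from the concentration-response. Median ± median absolute deviation, ≥3 independent assays.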

[4] = system: Human immunodeficiency virus 2; assay: Antiviral activity against Human immunodeficiency virus type 2 ROD infected in human MT4 cells assessed as inhibition of virus replication after 5 days by MTT assay; format: functional, organism-based; details: Human immunodeficiency virus 2, ISOLATE ROD, MT4, 120 h; outline: as §1
[5] = Selectivity index, ratio of CC50 for human MT4 cells to IC50 for Human immunodeficiency virus 1 3b infected in human MT4 cells; format: functional; outline: as §1
[6] = Selectivity index, ratio of CC50 for African green monkey Vero cells to EC50 for Chikungunya virus 899 infected in African green monkey Vero cells; format: toxicity, cell-based; details: read-out: Ratio CC50/EC50
[7] = Selectivity index, ratio of CC50 for human MT4 cells to IC50 for Human immunodeficiency virus type 2 ROD infected in human MT4 cells; format: functional; outline: as §1
[8] = Selectivity index, ratio of CC50 for African green monkey Vero cells to EC50 for Sindbis virus HRsp infected in African green monkey Vero cells; format: toxicity, cell-based; details: read-out: Ratio CC50/EC50
[9] = system: Human immunodeficiency virus 1; assay: Antiviral activity against recombinant Human immunodeficiency virus 1 NL4.3 containing Renilla gene infected in CD3/IL2-activated human MT2 cells assessed as inhibition of virus replication pretreated for 2 hrs followed by viral infection for additional 2 hrs measured after 48 hrs by Renilla-luciferase reporter gene assay; format: functional, organism-based; details: Human immunodeficiency virus 1, NL4.3, MT2
[10] = Cytotoxicity against human MT2 cells assessed as cell viability incubated for 2 weeks with every 48 to 72 hrs of compound washed out measured on day 2, 6, 10, 14 by CellTiter Glo luminescence assay; format: cell-based
[11] = Selectivity index, ratio of CC50 for African green monkey Vero cells to EC50 for Semliki forest virus Vietnam infected in African green monkey Vero cells; format: toxicity, cell-based; details: read-out: Ratio CC50/EC50

| Compound | EC50 (Chikungunya virus) | IC50 [1] | EC50 (Sindbis virus) | CC50 [2] | EC50 (Semliki Forest virus) | CC50 at 120 h [3] | IC50 [4] | Ratio CC50/IC50 [5] | selectivity ratio [6] | Ratio CC50/IC50 [7] | selectivity ratio [8] | IC50 [9] | CC50 at 336 h [10] | selectivity ratio [11] |
| --- | --- | --- | --- | --- | --- | --- | --- | --- | --- | --- | --- | --- | --- | --- |
| C=C1[C@H](OC(C)=O)[C@H]2[C@@H](OC(C)=O)[C@](C)(O)C[C@]2(OC(C)=O)C(=O)[C@H](C)/C=C/C(C)(C)C(=O)[C@H](OC(C)=O)[C@H]1OC(C)=O | > 164 µM | – | – | – | – | – | – | – | – | – | – | – | – | – |
| C=C1[C@H](OC(C)=O)[C@H]2[C@@H](OC(C)=O)[C@](C)(O)C[C@]2(OC(C)=O)C(=O)[C@H](C)/C=C/C(C)(C)C(=O)[C@H](OC(=O)C(C)C)[C@H]1OC(C)=O | > 196 µM | > 79 µM | > 157 µM | > 196 µM | > 157 µM | > 32 µM | > 79 µM | – | – | – | – | – | – | – |
| C=C1[C@H](OC(C)=O)[C@H]2[C@@H](OC(C)=O)[C@](C)(O)C[C@]2(OC(C)=O)C(=O)[C@H](C)/C=C/C(C)(C)C(=O)[C@H](OC(=O)/C(C)=C/C)[C@H]1OC(C)=O | 0.76 µM | 0.34 µM | 44 µM | 159 µM | > 116 µM | > 32 µM | 0.043 µM | >96 | 208 | >751 | 3.6 | – | – | – |
| C=C1[C@H](OC(C)=O)[C@H]2[C@@H](OC(C)=O)[C@](C)(O)C[C@]2(OC(C)=O)C(=O)[C@H](C)/C=C/C(C)(C)C(=O)[C@H](OC(=O)c2ccccc2)[C@H]1OC(C)=O | 4.3 µM | > 59 µM | > 165 µM | 125 µM | > 165 µM | > 30 µM | 10.9 µM | – | 29 | >2.8 | – | – | – | – |
| C=C1[C@H](OC(C)=O)[C@H]2[C@@H](OC(C)=O)[C@](C)(OC(C)=O)C[C@]2(OC(C)=O)C(=O)[C@H](C)/C=C/C(C)(C)C(=O)[C@H](OC(C)=O)[C@H]1OC(C)=O | 60 µM | 37.1 µM | > 154 µM | > 154 µM | > 115 µM | > 33 µM | 5.9 µM | – | > 2.6 | >5.5 | – | 0.002 µM | > 100 µM | – |
| C=C1[C@H](OC(C)=O)[C@H]2[C@@H](OC(C)=O)[C@](C)(OC(C)=O)C[C@]2(OC(C)=O)C(=O)[C@H](C)/C=C/C(C)(C)C(=O)[C@H](OC(=O)/C(C)=C/C)[C@H]1OC(C)=O | 17.4 µM | 21.5 µM | > 145 µM | 145 µM | > 145 µM | > 35 µM | 2 µM | >1.6 | 8.3 | >18 | – | – | – | – |
| C=C1[C@H](OC(C)=O)[C@H]2[C@@H](OC(C)=O)[C@](C)(OC(C)=O)C[C@]2(OC(C)=O)C(=O)[C@H](C)/C=C/C(C)(C)C(=O)[C@H](OC(=O)c2ccccc2)[C@H]1OC(C)=O | 17.1 µM | > 70 µM | > 140 µM | > 50 µM | > 140 µM | > 36 µM | 34.7 µM | – | > 2.9 | >1 | – | – | – | – |
| C=C1[C@H](OC(C)=O)[C@H]2[C@@H](OC(=O)c3ccccc3)[C@@H](C)C[C@]2(O)[C@H](O)[C@H](C)/C=C/C(C)(C)C(=O)[C@H](OC(C)=O)[C@H]1OC(C)=O | 19.5 µM | > 38 µM | 30.1 µM | 151 µM | 62 µM | > 31 µM | 5.2 µM | – | 7.8 | >6 | 5 | – | – | 2.4 |
| C=C1[C@H](OC(C)=O)[C@H]2[C@@H](OC(=O)c3ccccc3)[C@@H](C)C[C@]2(O)[C@H](O)[C@H](C)/C=C/C(C)(C)C(=O)[C@H](OC(=O)C(C)C)[C@H]1OC(C)=O | 21 µM | > 39 µM | 28.8 µM | 60 µM | 20.5 µM | > 16 µM | > 39 µM | – | 2.8 | – | 2.1 | – | – | 2.9 |
| C=C1[C@H](OC(C)=O)[C@H]2[C@@H](OC(=O)c3ccccc3)[C@@H](C)C[C@]2(O)[C@H](O)[C@H](C)/C=C/C(C)(C)C(=O)[C@H](OC(=O)C(C)CC)[C@H]1OC(C)=O (stereo partly specified) | 111 µM | > 76 µM | 51 µM | > 190 µM | 76 µM | > 33 µM | > 76 µM | – | > 1.7 | – | > 3.7 | – | – | > 2.5 |
| C=C1[C@H](OC(C)=O)[C@H]2[C@@H](OC(=O)c3ccccc3)[C@@H](C)C[C@]2(O)[C@H](OC(C)=O)[C@H](C)/C=C/C(C)(C)C(=O)[C@H](O)[C@H]1OC(C)=O | 80 µM | > 81 µM | > 163 µM | 150 µM | > 163 µM | > 31 µM | 32.5 µM | – | 1.9 | <0.9 | – | – | – | – |
| CCN(CC)CCCC(C)Nc1ccnc2cc(Cl)ccc12 (stereo unspecified) [CHLOROQUINE] | 10 µM | – | – | – | – | – | – | – | – | – | – | – | – | – |
| O=c1[nH]cnc2c1ncn2[C@H]1CC[C@@H](CO)O1 [DIDANOSINE] | – | 10.8 µM | – | – | – | > 50 µM | 9.6 µM | >4.6 | – | >5.2 | – | – | – | – |
| Nc1ccn([C@@H]2CS[C@H](CO)O2)c(=O)n1 [LAMIVUDINE] | – | – | – | – | – | > 87 µM | – | >22 | – | >5.6 | – | – | – | – |
| Cc1ccnc2c1NC(=O)c1cccnc1N2C1CC1 [NEVIRAPINE] | – | – | – | – | – | > 15 µM | > 15 µM | – | – | – | – | – | – | – |
| Cc1cn([C@H]2C[C@H](N=[N+]=[N-])[C@@H](CO)O2)c(=O)[nH]c1=O [ZIDOVUDINE] | – | – | – | – | – | > 25 µM | 0.006 µM | – | – | – | – | – | – | – |
